HSF1 inh: HSF1 inhibition | hit rate 0.77% among 300,000 | activity change, negative = inhibition, % at 7.5 µM (by protocol) | AID 2098 | NIH3T3-HGL HSE-luciferase, MG132-induced, luminescence 8 h; hits give low values;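 active = more than half of replicate wells show activity change below -50%, luminescence cut by over half; inconclusive = some wells, but at most half, below -50%; inactive = no replicate well below -50%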;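 note: luciferase reports HSF-1 transcriptional activity via heat shock element; 0% = median of DMSO wells and -100% = zero luminescence signal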
L major viab: reduces viability of Leishmania major promastigotes. inhibition, % at 10 µM. hit rate 9% among 200,000. resazurin fluorescence viability. AID 1063; in the data active = inhibition above about 50%;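 note: promastigotes grown with compound for 44 hours at 28 °C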
Hsp70 act: transcriptional activators of Hsp70; HeLa Hsp70 promoter luciferase reporter, luminescence; scaled: vehicle 0, proteasome-inhibitor control 100%; activation, % at 10 µM; hit rate 0.04% among 200,000; AID 1203;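 active = activation above the mean across all tested compounds plus 3 SD, cutoff set per campaign, cut at about 5.5% in these data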;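 note: 100% = MG132 at 30 µM as the positive control and 0% = DMSO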
HSF1 activator: increases HSF-1 driven luciferase reporter signal | hit rate 1.7% among 300,000 | activation, % at 9 µM | NIH3T3-HGL HSF-1 luciferase reporter, MG132, 8 h; 100% = twice DMSO control signal | AID 504408;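 active = mean replicate activation of at least 50% with a set share of replicates each reaching 50%; inconclusive = only one of those two conditions met; inactive = mean below 50% and too few replicates reaching it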;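 note: 0% = median of the neutral control wells and 100% = twice that signal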
T cruzi inh: T. cruzi replication inhibition. T. cruzi beta-gal in NIH3T3, luminescence, 90 h. inhibition, % (concentration not given with the values). hit rate 1.4% among 300,000. AID 1885;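 active = mean inhibition across valid replicates above about 55%, limit read from the data; inconclusive = mean below that limit but half or more replicates reach it; inactive = mean below it, under half of replicates reach it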;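 note: signal also drops with host cell toxicity which is not excluded here; 0% = plate median of DMSO wells and 100% = zero luminescence signal; higher percent means less beta-gal luminescence so fewer parasites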
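Incubation – ≥90 h infection period, 3 h prior cell attachment · System – NIH/3T3 fibroblasts plus reporter T. cruzi · Doses – compound pinned at 50 nL/well, DMSO · Read-out basis – percent inhibition of parasite-derived β-gal signal · Signal – luminescent β-galactosidase signal after 60 min lysis · Also added – 5000 T. cruzi trypomastigotes/well · Medium – Low-serum DMEM with 2% FBS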
An asterisk follows results filed as active; ? = inconclusive; / = not tested or not shown. Many of the other results were omitted from the sample, so hits are more common in it than they were.

SMILES | HSF1 inh | L major viab | Hsp70 act | HSF1 activator | T cruzi inh
CCOC(=O)c1c(NC(=O)CSc2ncccn2)sc2c1CCN(Cc1ccccc1)C2 | 12 | 99* | 0 | 38 | 56*
Cc1nccn1S(=O)(=O)c1ccc(Br)cc1Br | -5 | 86* | 0 | -13 | -2
O=C1Nc2ccc(Br)cc2C1=Nc1ccc(-c2nnc3n2CCCCC3)cc1 | 0 | 74* | 0 | -12 | 6
Cc1ccc(S(=O)(=O)N2CCc3ccccc3C2CC(=O)O)cc1 (centres undefined) | 0 | / | / | 0 | -12
COCCNC(=O)c1ccccc1NC(=O)c1ccccc1SC | 4 | 1 | 0 | 7 | -5
COc1ccc(-n2nc([N+](=O)[O-])c(=NCc3cccnc3)n2O)cc1 | 3 | 82* | 0 | 28 | 29
CCOC(=O)c1c(-c2ccccc2)oc2ccc(OCC)cc12 | -10 | -6 | 0 | 12 | 20
CCOc1ccc(-n2c(SCC(=O)NCc3ccco3)nnc2-c2c[nH]c3ccccc23)cc1 | 4 | 93* | 0 | 8 | -13
CCCC(=O)NC(c1ccccc1)c1ccc2cccnc2c1O (centres undefined) | -43 | / | / | -49 | 58*
CC(/C=N/NC(=O)c1n[nH]c2c1CCC2)=C\c1ccccc1 | 2 | 0 | 0 | -5 | 47
Cc1ccc(NC(=O)c2cnn(-c3ccccc3)c2C)cc1 | 37 | / | / | 72* | -3
Cc1nonc1NC(=O)CSc1nnnn1-c1ccccc1 | 1 | / | / | -19 | -15
O=C(CC1CCCCC1)N1CCCC(c2nc(-c3ccc(S(=O)(=O)N4CCCC4)cc3)no2)C1 (centres undefined) | 10 | 55* | 0 | 2 | 0
CC(C)CNC(=S)N(CCCO)Cc1cc2cc3c(cc2[nH]c1=O)OCO3 | -12 | / | / | -2 | 6
CC1CN(CCOCCOc2ccccc2-c2ccccc2)CC(C)O1 (centres undefined) | -6 | / | / | 8 | -9
COC(=O)c1c(C(=O)OC)n(CCCN)c2ccc(C)cc12 | / | 59* | 1 | / | -8
Cc1cc(C)cc(-n2c(C)cc(/C=C3\C(=N)N4N=C(CC(C)C)SC4=NC3=O)c2C)c1 | 1 | 3 | 0 | -6 | 16
C=CCn1c(O)c(C=Nc2ccc(CN3CCCCC3)cc2)c(=O)[nH]c1=S | 1 | / | / | 21 | -19
Cc1ccc(-n2ncc3c(SCC(N)=O)ncnc32)cc1C | 27 | / | / | 67* | 5
CN(C)S(=O)(=O)c1ccc2[nH]cc(/C=C/c3nc4ccccc4c(=O)n3-c3ccccc3)c2c1 | -23 | 21 | 0 | -29 | 14
Cc1nnc(N/N=C\c2ccc(-c3ccccc3[N+](=O)[O-])o2)n1N | 36 | 58* | 0 | 80* | -11
COc1ccc(OCCN2C(=O)NC3(CCc4ccccc4C3)C2=O)cc1 (centres undefined) | 4 | -5 | 0 | 3 | -13
CCOC(=O)c1ccc(NC(=O)CSc2nnc(NC(=O)c3ccc(S(=O)(=O)N4CCOCC4)cc3)s2)cc1 | -5 | 91* | -1 | 0 | 0
CN1CCCCc2c1nc1ccccc1c2N (tested in a mixture with another compound) | -5 | 92* | 0 | 7 | 12
Cc1ccc(NC(=O)CN(c2ccccc2)S(=O)(=O)N(C)C)cc1 | 0 | -5 | 0 | 16 | -8
SMILES | HSF1 inh | L major viab | Hsp70 act | HSF1 activator | T cruzi inh
CC1CCN(C(=O)c2ccc(S(=O)(=O)Cc3ccccc3F)c([N+](=O)[O-])c2)CC1 | -4 | 93* | 0 | 11 | -1
COc1cccc(C(=O)NCc2ccc3c(c2)OCO3)c1OC | -1 | / | / | 4 | 11
O=C(Nc1nnc(-c2ccc3c(c2)CCCC3)o1)c1ccccc1 | -19 | 96* | 0 | -22 | 45
CC1=NOC(=O)/C1=C/c1ccc(-c2ccc(Cl)cc2)o1 | / | 100* | 0 | / | /
COc1cccc(C(=O)C2CCCN(Cc3cccn3-c3cccnc3)C2)c1 (centres undefined) | 3 | 89* | 0 | 2 | 51
CCOC(=O)c1cnc(-n2nc(C)cc2C)nc1NNc1nc(C)cc(C)n1 | 7 | / | / | 4 | -12
CCOC(=O)Cc1csc(NC(=O)CN2CCOCC2)n1 | -3 | / | / | -9 | -6
CCn1cc(C(=O)N2CCN(c3cccc(Cl)c3)CC2)c2cc(OC)c(OC)cc2c1=O | 0 | 92* | 0 | 2 | 11
CNC(=O)CSc1nnc(-c2ccncc2)n1Cc1ccccc1 | 4 | 2 | 0 | 5 | -3
CC(C)(C)c1ccc(OCCCn2ccnc2)cc1 | -1 | / | / | 23 | 37
CC(C)(C)N1C(=O)c2ccccc2NC(=O)N1Cc1ccc(Br)cc1 | -8 | 99* | 0 | 13 | 11
CCOc1ccccc1N(CC(=O)Nc1ccccc1F)S(=O)(=O)c1ccccc1 | 2 | / | / | 4 | 6
CCN(CC)C(c1ccc(F)cc1)c1nnnn1C1CCCCC1 (centres undefined) | 5 | 14 | 0 | 30 | 2
COc1ccc(NC(=O)c2cc(CN3C(=O)c4ccccc4C3=O)ccc2OC)cn1 | -67* | 0 | 0 | -74 | 5
CN(C(=O)COc1ccc([N+](=O)[O-])cc1)C1CCS(=O)(=O)C1 (centres undefined) | -3 | -5 | 0 | 2 | -1
CCOc1ccc(CN(C)CC(O)COC(c2ccc(OC)cc2)c2ccc(OC)cc2)cc1 (centres undefined) | 26 | / | / | 57* | 43
COc1ccc(O)c(CN2CCN(CCc3ccccc3)C(CCO)C2)c1 (centres undefined) | -3 | 77* | 0 | -8 | 2
Nc1c(Nc2ccccc2)c2ccccc2oc1=O | 82 | -8 | 0 | 88* | -34
CC(Cc1ccccn1)NC(=O)CCc1nnc(C2CCCCC2)o1 (centres undefined) | 0 | -3 | 0 | 10 | 0
Cc1ccc(CN2CCNC(=O)C2CC(=O)NCCCn2ncc3ccccc32)o1 (centres undefined) | / | -4 | 0 | / | /
CCOC(=O)c1sc2nc(-c3cccnc3)ccc2c1N | 36 | 10 | 0 | 75* | 6
CCOC(=O)c1c(-c2ccc(C)cc2)csc1NC(=O)CCN1CCOCC1 | -7 | 97* | 0 | 4 | -12
OCCCNc1nc(-c2ccc(Cl)cc2)nc2ccccc12 | -10 | / | / | -25 | 22
COc1ccc(Cl)cc1NC(=O)c1cc(-c2ccccc2O)n[nH]1 | -4 | -10 | 0 | 30 | -2
Cc1sc2ncnc(N3CCC(C(=O)N(C)CC(=O)Nc4ccccc4Cl)CC3)c2c1C | -13 | / | / | -13 | 4
O=C(NCc1ccc(Cl)cc1)c1cccc(NC2=NC3CS(=O)(=O)CC3S2)c1 (centres undefined) | -6 | / | / | 1 | -2
CCCn1c(=O)n(C)c(=O)c2c(SCC(=O)NC34CC5CC(CC(C5)C3)C4)nc(CC(C)C)nc21 | -1 | 39 | 0 | 5 | 69*
COc1ccc(C(=O)/C=C/Nc2ccccn2)c(OC)c1 | 35 | / | / | 74* | -6
COc1cc(/C=C/C(=O)c2ccc3c(c2)OCCO3)cc(OC)c1OC | 147 | / | / | 190* | 8
O=[N+]([O-])/C=C\c1ccc(N2CCCC2)c(F)c1 | 47 | 47 | 0 | 79* | 2
